{"source": "ChEMBL document CHEMBL1122263", "about": "“Resolution and absolute configuration of an ergoline-related dopamine agonist, trans-4,4a,5,6,7,8,8a,9-Octahydro-5-propyl-1H(or 2H)-pyrazolo[3,4-g]quinoline” (J Med Chem, 1983)", "key": {"Rattus norvegicus [1]": {"test_system": "Rattus norvegicus", "experiment": "Effect on Turning behavior in male rats with unilateral 6-hydroxydopamine-induced lesions of the nigrostriatal tract at 500 ug/kg ip", "format": "functional", "method_in_brief": "(§1)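 Rats carrying unilateral 6-hydroxydopamine lesions of the nigrostriatal tract, six per group, dosed ip. Contralateral turning recorded as: % of rats making at least one turn/min for 15 min; average turns in the first 15 min after turning began; turns in the first hour; and duration of turning in hours.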"}, "Rattus norvegicus [2]": {"test_system": "Rattus norvegicus", "experiment": "Effect (% reduction) on serum levels in reserpinized male rats at a dose,0.017 umol/kg", "format": "functional", "method_in_brief": "(§2)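 Prolactin assay in reserpinized male rats, run by standard methods. Doses given orally; value is % reduction of serum prolactin versus control. Significance set at p < 0.05.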"}, "Rattus norvegicus [3]": {"test_system": "Rattus norvegicus", "experiment": "Effect (% reduction) on serum levels in reserpinized male rats at a dose, 0.3 umol/kg", "format": "functional", "method_in_brief": "as §2"}, "Rattus norvegicus [4]": {"test_system": "Rattus norvegicus", "experiment": "Hypotensive activity when administered iv in pentobarbital-anesthetized, spontaneously hypertensive rats, at a dose 100 ug/Kg", "format": "functional", "method_in_brief": "(§3)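 Spontaneously hypertensive rats under pentobarbital anesthesia, arterial BP recorded. Dosing iv, ip or intragastric at 1–1000 μg/kg. Value is maximum % change in BP, taken immediately after iv or within 30 min after ip/ig dosing. Mean ± SE of four rats.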"}, "Rattus norvegicus [5]": {"test_system": "Rattus norvegicus", "experiment": "Hypotensive activity when administered iv in pentobarbital-anesthetized, spontaneously hypertensive rats, at a dose 0.1 ug/kg", "format": "functional"}, "Rattus norvegicus [6]": {"test_system": "Rattus norvegicus", "experiment": "Hypotensive activity when administered iv in pentobarbital-anesthetized, spontaneously hypertensive rats, at a dose 1 ug/Kg", "format": "functional", "method_in_brief": "as §3"}, "Rattus norvegicus [7]": {"test_system": "Rattus norvegicus", "experiment": "Effect (% reduction) on serum levels in reserpinized male rats at a dose, 0.03 umol/kg", "format": "functional", "method_in_brief": "as §2"}, "Rattus norvegicus [8]": {"test_system": "Rattus norvegicus", "experiment": "Hypotensive activity when administered iv in pentobarbital-anesthetized, spontaneously hypertensive rats, at a dose 10 ug/Kg", "format": "functional", "method_in_brief": "as §3"}, "Rattus norvegicus [9]": {"test_system": "Rattus norvegicus", "experiment": "Effect (% reduction) on serum levels in reserpinized male rats at a dose, 0.17 umol/kg", "format": "functional", "method_in_brief": "as §2"}, "Rattus norvegicus [10]": {"test_system": "Rattus norvegicus", "experiment": "Hypotensive activity when administered iv in pentobarbital-anesthetized, spontaneously hypertensive rats, at a dose 1000 ug/Kg", "format": "functional", "method_in_brief": "as §3"}, "Rattus norvegicus [11]": {"organism": "Rattus norvegicus", "experiment": "Effect of lordotic behavior of rats preinjection lordosis-to-mount ratio", "format": "functional", "method_in_brief": "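Chronically ovariectomized Long-Evans hooded rats primed with 100 μg estrone sc in sesame oil 48 h before testing. Lordosis-to-mount ratio scored over 15 mounts by a sexually active male before injection. Drug given sc at 25 μg/kg in 1 mM ascorbic acid/1 mM acetic acid; retested 90 min later. N = 20; X ± SE.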"}, "Rattus norvegicus [12]": {"test_system": "Rattus norvegicus", "experiment": "Effect on turning behavior in male rats with unilateral 6-OH-Dopamine-induced lesions of the nigrostriatal tract at 100 ug/kg i.p.", "format": "functional", "method_in_brief": "as §1"}, "Rattus norvegicus [13]": {"test_system": "Rattus norvegicus", "experiment": "Effect of iv injection on arterial blood pressure in the anesthetized, spontaneously hypertensive rat at a dose 10 ug/kg"}, "Canis familiaris [14]": {"test_system": "Canis familiaris", "experiment": "Effect of iv injection on arterial blood pressure in the anesthetized, normotensive dog at a dose 1000 ug/kg", "format": "functional, Canis lupus familiaris"}, "Rattus norvegicus [15]": {"test_system": "Rattus norvegicus", "experiment": "Hypotensive activity when administered iv in pentobarbital-anesthetized, spontaneously hypertensive rats, at a dose 100 ug/kg", "format": "functional", "method_in_brief": "as §3"}, "Rattus norvegicus [16]": {"test_system": "Rattus norvegicus", "experiment": "Hypotensive activity when administered ip in pentobarbital-anesthetized, spontaneously hypertensive rats, at a dose 10 ug/kg", "format": "functional", "method_in_brief": "as §3"}, "Rattus norvegicus [17]": {"test_system": "Rattus norvegicus", "experiment": "Hypotensive activity when administered ig in pentobarbital-anesthetized, spontaneously hypertensive rats, at a dose 100 ug/kg", "format": "functional", "method_in_brief": "as §3"}, "Felis catus [18]": {"test_system": "Felis catus", "experiment": "Effect of iv injection on arterial blood pressure in the anesthetized, normotensive cat at a dose 100 ug/kg", "format": "functional"}, "Rattus norvegicus [19]": {"test_system": "Rattus norvegicus", "experiment": "Effect of iv injection on arterial blood pressure in the anesthetized, spontaneously hypertensive rat at a dose 1000 ug/kg"}, "Rattus norvegicus [20]": {"test_system": "Rattus norvegicus", "experiment": "Hypotensive activity when administered ig in pentobarbital-anesthetized, spontaneously hypertensive rats, at a dose 10 ug/kg", "format": "functional", "method_in_brief": "as §3"}, "Canis familiaris [21]": {"test_system": "Canis familiaris", "experiment": "Effect of iv injection on arterial blood pressure in the anesthetized, normotensive dog at a dose 100 ug/kg", "format": "functional, Canis lupus familiaris"}, "Rattus norvegicus [22]": {"test_system": "Rattus norvegicus", "experiment": "Effect of iv injection on arterial blood pressure in the anesthetized, spontaneously hypertensive rat at a dose 100 ug/kg"}, "Rattus norvegicus [23]": {"test_system": "Rattus norvegicus", "experiment": "Hypotensive activity when administered iv in pentobarbital-anesthetized, spontaneously hypertensive rats, at a dose 10 ug/kg", "format": "functional", "method_in_brief": "as §3"}, "Canis familiaris [24]": {"test_system": "Canis familiaris", "experiment": "Effect of iv injection on arterial blood pressure in the anesthetized, normotensive dog at a dose 10 ug/kg", "format": "functional, Canis lupus familiaris"}, "Rattus norvegicus [25]": {"test_system": "Rattus norvegicus", "experiment": "Hypotensive activity when administered ig in pentobarbital-anesthetized, spontaneously hypertensive rats, at a dose 1000 ug/kg", "format": "functional", "method_in_brief": "as §3"}, "Rattus norvegicus [26]": {"test_system": "Rattus norvegicus", "experiment": "Hypotensive activity when administered ip in pentobarbital-anesthetized, spontaneously hypertensive rats, at a dose 1000 ug/kg", "format": "functional", "method_in_brief": "as §3"}, "Rattus norvegicus [27]": {"test_system": "Rattus norvegicus", "experiment": "Hypotensive activity when administered iv in pentobarbital-anesthetized, spontaneously hypertensive rats, at a dose 1000 ug/kg", "format": "functional", "method_in_brief": "as §3"}, "Felis catus [28]": {"test_system": "Felis catus", "experiment": "Effect of iv injection on arterial blood pressure in the anesthetized, normotensive cat at a dose 10 ug/kg", "format": "functional"}, "Canis familiaris [29]": {"test_system": "Canis familiaris", "experiment": "Effect of iv injection on arterial blood pressure in the anesthetized, normotensive dog at a dose 1 ug/kg", "format": "functional, Canis lupus familiaris"}, "Rattus norvegicus [30]": {"test_system": "Rattus norvegicus", "experiment": "Hypotensive activity when administered ip in pentobarbital-anesthetized, spontaneously hypertensive rats, at a dose 100 ug/kg", "format": "functional", "method_in_brief": "as §3"}, "Rattus norvegicus [31]": {"test_system": "Rattus norvegicus", "experiment": "Effect of iv injection on arterial blood pressure in the anesthetized, spontaneously hypertensive rat at a dose 1 ug/kg"}, "Rattus norvegicus [32]": {"test_system": "Rattus norvegicus", "experiment": "Hypotensive activity when administered iv in pentobarbital-anesthetized, spontaneously hypertensive rats, at a dose 1 ug/kg", "format": "functional", "method_in_brief": "as §3"}}, "note": "Where “and” joins values, the source holds several entries; their conditions need not be identical. Identical values can stand only once."}
{"smiles": "CN1CCc2cccc3c2[C@H]1Cc1ccc(O)c(O)c1-3", "note": "[APOMORPHINE]", "values": [{"measurement": "Activity", "setting": "Rattus norvegicus [1]", "value": 100, "unit": "%"}]}
{"smiles": "CCCN1CCC[C@@H]2Cc3n[nH]cc3CC21", "note": "(single isomer, unassigned; (-))", "values": [{"measurement": "Reduction", "setting": "Rattus norvegicus [2]", "value": 26, "unit": "%"}, {"measurement": "Reduction", "setting": "Rattus norvegicus [3]", "value": 88, "unit": "%"}, {"measurement": "BP change", "setting": "Rattus norvegicus [4]", "value": -38.6, "unit": "%"}, {"measurement": "BP change", "setting": "Rattus norvegicus [5]", "value": -7.7, "unit": "%"}, {"measurement": "BP change", "setting": "Rattus norvegicus [6]", "value": -14.3, "unit": "%"}, {"measurement": "Activity", "setting": "Rattus norvegicus [1]", "value": 100, "unit": "%"}, {"measurement": "Reduction", "setting": "Rattus norvegicus [7]", "value": 38, "unit": "%"}, {"measurement": "BP change", "setting": "Rattus norvegicus [8]", "value": -25.2, "unit": "%"}, {"measurement": "Reduction", "setting": "Rattus norvegicus [9]", "value": 73, "unit": "%"}]}
{"smiles": "CCCN1CCC[C@@H]2Cc3n[nH]cc3CC21", "note": "(single isomer, unassigned; (+))", "values": [{"measurement": "BP change", "setting": "Rattus norvegicus [10]", "value": -6.4, "unit": "%"}, {"measurement": "L/M ratio", "setting": "Rattus norvegicus [11]", "value": 0.12}, {"measurement": "BP change", "setting": "Rattus norvegicus [4]", "value": -4.6, "unit": "%"}, {"measurement": "BP change", "setting": "Rattus norvegicus [5]", "value": -8.5, "unit": "%"}, {"measurement": "Activity", "setting": "Rattus norvegicus [12]", "value": "0% and 0"}, {"measurement": "BP change", "setting": "Rattus norvegicus [6]", "value": -5.1, "unit": "%"}, {"measurement": "Activity", "setting": "Rattus norvegicus [1]", "value": 0, "unit": "%"}, {"measurement": "BP change", "setting": "Rattus norvegicus [8]", "value": -5, "unit": "%"}]}
{"smiles": "CCCN1CCC[C@@H]2Cc3n[nH]cc3CC21", "note": "(mixture of isomers)", "values": [{"measurement": "BP change", "setting": "Rattus norvegicus [13]", "value": -22, "unit": "%"}, {"measurement": "Reduction", "setting": "Rattus norvegicus [2]", "value": 19, "unit": "%"}, {"measurement": "BP change", "setting": "Canis familiaris [14]", "value": -46, "unit": "%"}, {"measurement": "BP change", "setting": "Rattus norvegicus [15]", "value": -32, "unit": "%"}, {"measurement": "Reduction", "setting": "Rattus norvegicus [3]", "value": 76, "unit": "%"}, {"measurement": "BP change", "setting": "Rattus norvegicus [16]", "value": -6.1, "unit": "%"}, {"measurement": "BP change", "setting": "Rattus norvegicus [17]", "value": -27.6, "unit": "%"}, {"measurement": "BP change", "setting": "Felis catus [18]", "value": -45, "unit": "%"}, {"measurement": "BP change", "setting": "Rattus norvegicus [19]", "value": -52, "unit": "%"}, {"measurement": "BP change", "setting": "Rattus norvegicus [20]", "value": -5.4, "unit": "%"}, {"measurement": "BP change", "setting": "Canis familiaris [21]", "value": -45, "unit": "%"}, {"measurement": "BP change", "setting": "Rattus norvegicus [22]", "value": -32, "unit": "%"}, {"measurement": "BP change", "setting": "Rattus norvegicus [23]", "value": -22.4, "unit": "%"}, {"measurement": "BP change", "setting": "Canis familiaris [24]", "value": -34, "unit": "%"}, {"measurement": "BP change", "setting": "Rattus norvegicus [25]", "value": -50.7, "unit": "%"}, {"measurement": "BP change", "setting": "Rattus norvegicus [26]", "value": -45.7, "unit": "%"}, {"measurement": "BP change", "setting": "Rattus norvegicus [27]", "value": -52.2, "unit": "%"}, {"measurement": "BP change", "setting": "Felis catus [28]", "value": -23, "unit": "%"}, {"measurement": "BP change", "setting": "Canis familiaris [29]", "value": -15, "unit": "%"}, {"measurement": "Reduction", "setting": "Rattus norvegicus [7]", "value": 20, "unit": "%"}, {"measurement": "BP change", "setting": "Rattus norvegicus [30]", "value": -40.5, "unit": "%"}, {"measurement": "BP change", "setting": "Rattus norvegicus [31]", "value": -13, "unit": "%"}, {"measurement": "Reduction", "setting": "Rattus norvegicus [9]", "value": 65, "unit": "%"}, {"measurement": "BP change", "setting": "Rattus norvegicus [32]", "value": -12.7, "unit": "%"}]}
